Test results as given in paper PMC12216437 (Scientific Reports, 2025).
≈ marks a conversion by molar mass, not a printed value. Non-standard residues stand in square brackets, D forms with d. Residues, ends and D or L forms follow the SMILES beside them. hArg = N=C(N)NCCCC[C@H](N)C(=O)O

Legend:
[1] = tested on: E. coli ATCC 8739; experiment: Resistance development assay; type: cell-based; settings: for fold increase in MIC: E. coli ATCC 8739, sub-MIC exposure; for MIC: Escherichia coli, ATCC8739
[2] = tested on: E. coli ATCC 8739; experiment: Thermal and trypsin sensitivity; type: cell-based; settings: for MIC, 80 °C: E. coli ATCC 8739, peptide heated at 80 °C for 10 min, no trypsin; for MBC, Control / MIC, Control: E. coli ATCC 8739, untreated peptide
[3] = tested on: E. coli ATCC 8739; experiment: Cytoplasmic membrane depolarization assay; type: cell-based; settings: E. coli ATCC 8739, membrane depolarisation
How it was run: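 E. coli ATCC 8739 washed twice and resuspended to OD600 0.05 in 5 mM HEPES (pH 7.4) with 20 mM glucose and 100 mM KCl. Cells incubated 1 h in the dark with Disc3(5) solution (20 µM). Baseline read every 1 min for 5 min ([…]/em 645 nm). Peptide at various concentrations or melittin control then added; read every 1 min for 15 min.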

[4] = LPS-binding assay; settings: BC displacement, peptide 0.5-32 μM
How it was run: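 BODIPY-TR cadaverine displacement: LPS (25 µg/mL) preincubated with BC dye (2.5 µg/mL) for 4 h at room temperature. Peptides, with melittin as positive control, prepared at 0.5–32 µM in Tris–HCl pH 7.4 and combined with LPS–BC mixture for 1 h at 37 °C. Fluorescence read at ex 590/em 645 nm; triplicates, independent experiments.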

[5] = tested on: E. coli ATCC 8739; experiment: Salts and serum sensitivity; type: cell-based; settings: for MIC, NH4+: E. coli ATCC 8739, 6 μM NH4Cl; for MIC, Zn2+: E. coli ATCC 8739, 8 mM ZnCl2; for MBC, Serum 10% / MIC, Serum 10%: E. coli ATCC 8739, 10% FBS
[6] = tested on: Wax Moth Larvae (Galleria mellonella); experiment: In vivo toxicity in larvae; settings: uninfected larvae, 4 × MIC of peptide 7, five-day observation
How it was run: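 Uninfected Galleria mellonella larvae (250 ± 20 mg), ten per group, given test compound at 4 × MIC; PBS as vehicle-only group. Kept at 24 °C and survival scored every 24 h for five days.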

[7] = E. coli ATCC 8739, 2.5 mM CaCl2

CO/N=C(\C(=O)N[C@@H]1C(=O)N2C(C(=O)O)=C(COC(C)=O)CS[C@H]12)c1csc(N)n1 [Cefotaxime]
fold increase in MIC ([1]; twenty passages (twenty days)): 32 fold | MIC [1]: 1 µM (≈ 0.455 µg/mL)

CNC(C)C1CCC(N)C(OC2C(N)CC(N)C(OC3OCC(C)(O)C(NC)C3O)C2O)O1 (stereo not drawn) [Gentamicin]
fold increase in MIC ([1]; twenty passages (twenty days)): 32 fold | MIC [1]: 2 µM (≈ 0.955 µg/mL)

CC[C@H](C)[C@H](NC(=O)CN)C(=O)NCC(=O)N[C@@H](C)C(=O)N[C@H](C(=O)N[C@@H](CC(C)C)C(=O)N[C@@H](CCCCN)C(=O)N[C@H](C(=O)N[C@@H](CC(C)C)C(=O)N[C@H](C(=O)N[C@H](C(=O)NCC(=O)N[C@@H](CC(C)C)C(=O)N1CCC[C@H]1C(=O)N[C@@H](C)C(=O)N[C@@H](CC(C)C)C(=O)N[C@H](C(=O)N[C@@H](CO)C(=O)N[C@@H](Cc1c[nH]c2ccccc12)C(=O)N[C@H](C(=O)N[C@@H](CCCCN)C(=O)N[C@@H](CCCNC(=N)N)C(=O)N[C@@H](CCCCN)C(=O)N[C@@H](CCCNC(=N)N)C(=O)N[C@@H](CCC(N)=O)C(=O)N[C@@H](CCC(N)=O)C(N)=O)[C@@H](C)CC)[C@@H](C)CC)[C@@H](C)O)[C@@H](C)O)C(C)C)C(C)C [Melittin]
fold increase of MIC and MBC values ([2]; E. coli ATCC 8739, 0.25 mg/mL trypsin): 32 fold | MIC, 80 °C [2]: 2 µM (≈ 5.69 µg/mL) | MBC, Control [2]: 2 µM (≈ 5.69 µg/mL) | MIC, Control [2]: 2 µM (≈ 5.69 µg/mL) | concentration at maximum Disc3(5) fluorescence [3]: 2 µM | incubation time to maximum Disc3(5) fluorescence [3]: 3 min | concentration at which LPS-binding affinity peaked [4]: 16 µM

CCn1cc(C(=O)O)c(=O)c2cc(F)c(N3CCNCC3)cc21 [Norfloxacin]
fold increase in MIC ([1]; twenty passages (twenty days)): 512 fold | MIC [1]: 0.25 µM (≈ 0.0798 µg/mL)

C[C@H](NC(=O)[C@H](Cc1c[nH]c2ccccc12)NC(=O)CNC(=O)[C@H](CCCNC(=N)N)NC(=O)[C@H](Cc1c[nH]c2ccccc12)NC(=O)[C@H](Cc1c[nH]c2ccccc12)NC(=O)[C@H](CO)NC(=O)[C@H](CO)NC(=O)[C@H](Cc1c[nH]c2ccccc12)NC(=O)CN)C(=O)N[C@@H](CCCCN)C(=O)N[C@@H](Cc1c[nH]c2ccccc12)C(=O)N[C@@H](C)C(=O)N[C@@H](CO)C(=O)N[C@@H](CCCCN)C(=O)NCC(=O)N[C@@H](Cc1c[nH]c2ccccc12)C(=O)NCC(=O)N[C@@H](CCCCN)C(N)=O [Peptide 6, [Trp^2,5,6,9,12,17]-des-(Asp20-Cys37)-E2P] (H-GWSSWWRGWAKWASKGWGK-NH2)
MIC, NH4+ [5]: 4 µM | MBC, Mg2+ ([5]; E. coli ATCC 8739, 1 mM MgCl2): 32 µM | MIC, Mg2+ ([5]; E. coli ATCC 8739, 1 mM MgCl2): 32 µM | MIC, Zn2+ [5]: 4 µM | MBC, Serum 10% [5]: 4 µM | MIC, Serum 10% [5]: 4 µM | MBC, Serum 20% ([5]; E. coli ATCC 8739, 20% FBS): 8 µM | MIC, Serum 20% ([5]; E. coli ATCC 8739, 20% FBS): 8 µM

CC[C@H](C)[C@H](NC(=O)[C@H](CO)NC(=O)[C@H](CO)NC(=O)[C@H](Cc1ccccc1)NC(=O)CN)C(=O)N[C@@H](Cc1ccccc1)C(=O)N[C@@H](CCCCNC(=N)N)C(=O)NCC(=O)N[C@H](C(=O)N[C@@H](C)C(=O)N[C@@H](CCCCNC(=N)N)C(=O)N[C@@H](Cc1ccccc1)C(=O)N[C@@H](C)C(=O)N[C@@H](CO)C(=O)N[C@@H](CCCCNC(=N)N)C(=O)NCC(=O)N[C@@H](CC(C)C)C(=O)NCC(=O)N[C@@H](CCCCNC(=N)N)C(N)=O)C(C)C [Peptide 7, [hArg^7,11,15,19]-des-(Asp20-Cys37)-E2P] (H-GFSSIF[hArg]GVA[hArg]FAS[hArg]GLG[hArg]-NH2)
MIC, 80 °C [2]: 2 µM (≈ 4.19 µg/mL) | MBC, Control [2]: 2 µM (≈ 4.19 µg/mL) | MIC, Control [2]: 2 µM (≈ 4.19 µg/mL) | effect on survival of larvae (toxicity) [6]: did not affect the survival of the larvae | MIC, Fe3+ ([5]; E. coli ATCC 8739, 4 μM FeCl3): 2 µM | MIC, NH4+ [5]: 2 µM | MIC, K+ ([5]; E. coli ATCC 8739, 0.5 mM KCl): 2 µM | MIC, Mg2+ ([5]; E. coli ATCC 8739, 1 mM MgCl2): 8 µM | MBC, Ca2+ [5, 7]: 64 µM | MIC, Ca2+ [5, 7]: 64 µM | MIC, Zn2+ [5]: 4 µM | MBC, Serum 10% [5]: 4 µM | MIC, Serum 10% [5]: 4 µM

CO[C@H]1/C=C/O[C@@]2(C)Oc3c(C)c(O)c4c(O)c(c(/C=N/N5CCN(C)CC5)c(O)c4c3C2=O)NC(=O)/C(C)=C\C=C\[C@H](C)[C@H](O)[C@@H](C)[C@@H](O)[C@@H](C)[C@H](OC(C)=O)[C@@H]1C [Rifampicin]
fold increase in MIC ([1]; within five passages): 512 fold | MIC [1]: 8 µM (≈ 6.58 µg/mL)
